MPTP block = mitochondrial permeability transition pore inhibitors, primary screen, biochemical, isolated mouse mitochondria, absorbance. Ca2+ swelling absorbance, 30 min. inhibition, % at 10 µM. actives 1.4% (n = 360,000). AID 602449, 2012;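 active = inhibition of 50% or more, scaled per plate between neutral and stimulator controls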;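 note: 0% = DMSO wells given calcium and 100% = 1 mM EGTA wells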
SENP1 inh = human SENP1 catalytic domain inhibitors, primary screen, biochemical, FRET, uHTS; AID 624204, 2012; actives 0.21% (n = 360,000); recombinant SENP1 catalytic domain, CyPet-SUMO1-YPet FRET cleavage; inhibition, % at 10 µM;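 active = inhibition at least 30% at 10 µM, raw YFP signal under a set limit, fluorescence ratio 0.5 to 1.5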;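 note: 0% = enzyme with DMSO and 100% = no enzyme wells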
Target sequence (Q9P0U3 419-644 limits assumed): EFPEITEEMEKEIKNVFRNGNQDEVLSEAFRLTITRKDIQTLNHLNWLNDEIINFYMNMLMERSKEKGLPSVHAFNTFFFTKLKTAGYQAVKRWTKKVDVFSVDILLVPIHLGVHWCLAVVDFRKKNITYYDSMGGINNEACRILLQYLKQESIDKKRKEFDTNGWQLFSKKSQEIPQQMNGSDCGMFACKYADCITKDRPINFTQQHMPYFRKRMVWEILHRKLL
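Controls: no-enzyme wells low, DMSO-plus-enzyme wells high control. Test system: human recombinant His6-tagged SENP1 catalytic domain enzyme. Reagent: SFCypet-SUMO1-SFYpet FRET protein substrate, 25 nM final. Doses: one dose per compound, 10 µM, 0.5% DMSO. Detection: FRET, CFP and YFP emission. Timing: 50 min reaction at room temperature.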
GRIN3A LBD mod = binders of NR3A ligand-binding domain, primary screen, biophysical, differential scanning fluorimetry, uHTS; Glutamate receptor ionotropic, NMDA 3A (GRIN3A) ligand-binding domain; NR3A LBD differential scanning fluorimetry, Tm shift; 0% = protein alone, 100% = glycine-bound protein; Tm shift relative to glycine control, % at 25 µM; AID 1259313, 2017; actives 2.5% (n = 340,000);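 active = melting temperature shift of at least 10% of the positive control shift, at one fixed dose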
EBI2 antag = EBI2 receptor antagonists, beta-arrestin recruitment, primary screen, cell-based, luminescence, 7a,25-OHC stimulation, uHTS; G-protein coupled receptor 183 (Homo sapiens), P32249; 7a,25-OHC stimulated; inhibition, % at 5 µM; actives 0.81% (n = 360,000); AID 651636, 2012; in the data active = inhibition above about 38%;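 note: enzyme fragment complementation signal reports receptor beta-arrestin coupling in cells; 0% = agonist plus DMSO wells and 100% = wells without agonist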
Target sequence (P32249 whole entry, looked up, the tested form may be a part): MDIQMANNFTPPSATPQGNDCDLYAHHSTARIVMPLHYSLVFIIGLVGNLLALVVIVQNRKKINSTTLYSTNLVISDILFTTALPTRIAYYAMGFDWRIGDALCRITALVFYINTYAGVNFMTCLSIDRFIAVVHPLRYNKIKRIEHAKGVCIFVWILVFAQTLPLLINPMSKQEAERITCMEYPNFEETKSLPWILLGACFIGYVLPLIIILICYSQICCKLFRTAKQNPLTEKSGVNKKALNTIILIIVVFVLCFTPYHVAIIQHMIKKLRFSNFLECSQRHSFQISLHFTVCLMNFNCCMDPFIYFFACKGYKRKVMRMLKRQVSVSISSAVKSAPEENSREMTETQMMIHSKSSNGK
Numbers without * were called inactive; x = not tested or not shown. Sampled rows, rich in hits. Any-hit rate of the full collection: about 4.4%.

SMILES | MPTP block | SENP1 inh | GRIN3A LBD mod | EBI2 antag
CC(=O)Nc1ccc(NC(=O)/C=C/c2cccc(C(F)(F)F)c2)cc1 | 2.2 | 0.9 | 18.1* | -6.3
N#CC1CC(c2ccc([N+](=O)[O-])cc2)=NN1c1ccc([N+](=O)[O-])cc1 (stereo unspecified) | 3.0 | -33.4 | 19.6* | 5.0
CCOC(CNC(=O)c1nnc(Cc2cc(OC)c(OC)c(OC)c2)o1)OCC | -0.5 | 0.8 | -2.1 | 0.0
COc1cc2ccccc2cc1C(=O)Nc1ccc(Br)cn1 | -0.1 | 0.9 | 2.1 | 47.5*
N#CCCN(CCC#N)S(=O)(=O)c1ccc(C(=O)Nc2nc(-c3ccccc3)c(C(=O)c3ccccc3)s2)cc1 | 2.4 | -50.5 | 11.7* | 13.7
COc1cc(/C=N/NC(=O)c2ccncc2)ccc1OCC(=O)Nc1ccc(C)c(C)c1 | 1.2 | -0.4 | 11.5* | 4.9
CCc1ccc(C(=O)Nc2cc(C)on2)o1 | 0.0 | 0.5 | -1.3 | 3.0
CC1Cc2ccccc2N1C(=O)CSc1nnc2c(n1)[nH]c1ccccc12 (stereo unspecified) | -1.4 | -6.0 | 22.3* | 0.9
COc1ccc(CCNC(=O)CSc2nc3c(sc(=S)n3-c3ccccc3)c(=O)[nH]2)cc1OC | -0.3 | 2.4 | x | 5.6
COc1ccc(OC)c(N(CC(=O)Nc2ccccc2C(=O)NCc2ccco2)S(C)(=O)=O)c1 | -2.2 | 2.0 | 12.7* | -4.7
CCCCNc1c(-c2ccc(OC)c(SC3CCCCC3)c2)nc2cc(C)ccn12 | 43.7 | -50.1 | -31.0 | 15.6
CCCCOCCCNC(=O)c1ccc(OCC)cc1 | -0.5 | -1.3 | 0.5 | 0.7
COC(=O)Cc1ccc(NC(=S)NCc2cccc(OC)c2)cc1 | -0.8 | 1.1 | 0.8 | -2.8
CCOC(=O)c1c(CSc2ccccc2)n(C)c2ccc(O)c(CN3CCOCC3)c12 | 0.9 | 3.0 | 14.1* | 0.7
COc1ccc(C(=O)N/N=C/c2ccc(OC)c(OS(=O)(=O)c3ccccc3)c2)cc1 | 3.4 | 3.1 | 13.2* | 3.3
Fc1ccc(NC(=S)N2CCn3cccc3C2c2cccnc2)cc1 (stereo unspecified) | 4.4 | -4.1 | -4.0 | 4.0
CCCCCC(=O)N=Nc1c(O)[nH]c2ccc([N+](=O)[O-])cc12 | 2.6 | 1.3 | 30.0* | 1.8
Cc1ccc(F)cc1NC(=O)c1ccc(NS(=O)(=O)c2ccc(Br)s2)cc1 | -4.5 | 2.1 | 16.3* | -3.9
CCOC(=O)C(C(=O)N1CCOCC1)C1CCCCC1 (stereo unspecified) | -0.6 | 1.3 | -0.1 | -20.6
O=C(NCc1ccco1)C(c1ccc(F)cc1)N(C(=O)Cc1cccs1)c1cccnc1 (stereo unspecified) | -0.7 | 1.7 | 0.4 | 2.4
COc1ccc(NC(=S)Nc2ccc(OCc3ccccc3)cc2)c(OC)c1 | 12.8 | 1.0 | 10.4* | 3.3
CCOc1ccc(OCC)c(NC(=O)c2nnn(CC(=O)Nc3cc(C)cc(C)c3)c2N)c1 | 0.2 | -0.3 | 15.7* | 13.9
CC(C)Oc1ccc(C(=O)NCCCNC(=O)c2cccnc2)cc1 | 0.4 | 3.2 | 1.1 | 8.1
COc1ccc(OC)c(/C=N/NC(=O)c2[nH]nc3c2CCc2ccccc2-3)c1 | 6.3 | -24.0 | 9.8 | 24.6
CC(C)(C)c1ccc(/C=C2\Oc3cc(O)ccc3C2=O)cc1 | 34.0 | -21.1 | 16.8* | -1.8
SMILES | MPTP block | SENP1 inh | GRIN3A LBD mod | EBI2 antag
COc1ccc(Nc2nc(NCc3ccco3)nc(N/N=C/c3ccccc3F)n2)cc1 | 0.9 | 0.0 | 15.9* | 17.6
N#C/C(=C/c1ccc(N2CCCCCC2)o1)c1ccc(Cl)cc1 | 2.0 | -5.9 | -4.6 | 42.5*
N/C(=N\OC(=O)c1ccc2ccccc2c1)c1cccc([N+](=O)[O-])c1 | 0.3 | 4.2 | 35.0* | 10.5
O=C(NCCc1ccccc1)c1nnc(CS(=O)(=O)c2ccccc2)o1 | -0.2 | 0.8 | -2.7 | 2.8
CCCc1c(C(=O)N/N=C/c2cccnc2)nnn1-c1nonc1N | -0.1 | 0.5 | 31.9* | -3.4
COc1ccc(S(=O)(=O)Nc2ccc(CC#N)cc2)cc1 | 0.1 | 1.4 | 2.6 | -4.2
CN1C(=O)/C(=C\c2ccco2)N=C1c1ccc(Cl)cc1Cl | 0.4 | -16.5 | 0.2 | 10.0
COc1ccc(NC(=O)CSc2nnc(NC(=O)CN3CCOCC3)s2)cc1 | 0.2 | 0.0 | -4.9 | 2.3
COCCN(CCOC)S(=O)(=O)c1ccc(NC(=O)c2cnccn2)cc1 | 0.4 | -1.5 | -1.4 | -1.1
O=C1c2ccccc2C(=O)N1/N=C/c1ccc(O)c(O)c1 | 0.8 | 0.8 | 19.0* | 3.1
O=C(O)c1ccc(NC(=O)c2cccc(S(=O)(=O)Nc3ccc(C(=O)O)cc3)c2)cc1 | 0.9 | 1.3 | -0.6 | -8.4
Cc1ncc(N=Nc2ccccc2Cl)c(-c2ccccc2)n1 | 0.2 | -4.9 | 16.8* | 2.5
CCCCSc1nc(O)cc(=O)n1CC | 0.2 | 1.0 | -4.7 | -2.3
CCc1cccc2c(C(=O)CN3C(=O)NC4(CCCCC4)C3=O)c[nH]c12 | 0.1 | 3.0 | -0.6 | -3.6
O=C(Nc1ccc(S(=O)(=O)N2CCOCC2)cc1)c1cccc(Br)c1 | -0.4 | 0.6 | 30.5* | -9.8
Cc1cc(Cl)c(OCCOCCN2CCC(C)CC2)c(Br)c1 | 12.1 | 2.2 | 16.7* | -3.7
COc1cccc(C(=O)Nc2ccc(-c3nnc(-c4ccco4)o3)cc2)c1 | -13.0 | 2.2 | 10.0* | -6.3
CCCc1nc(SCC(=O)N2CCc3ccccc3C2)c2ccccc2n1 | 1.8 | -2.5 | 12.6* | 7.1
CCOC(=O)c1sc(=S)n(C)c1NC(=O)c1ccccc1C | 4.9 | -1.9 | 14.4* | 4.9
Cc1ccc(OCCCC(=O)Nc2ccc(S(=O)(=O)N3CCOCC3)cc2)cc1 | 2.5 | 1.0 | 28.0* | 11.7
N#CCCN(C(=O)COC(=O)c1cc2ccccc2oc1=O)c1ccccc1 | -1.3 | 0.8 | -0.8 | -5.6
Cc1ccccc1OCCn1cc(C(=S)N2CCCC2)c2ccccc21 | 0.3 | -4.5 | -26.8 | -1.7
O=C(O)c1ccccc1NS(=O)(=O)c1ccc(NN=Cc2cccc(Cl)c2)c([N+](=O)[O-])c1 | 39.9 | 3.6 | 31.9* | -9.6
O=C(NC(=S)Nc1ccc(CN2CCOCC2)cc1)c1ccc2c(c1)OCCO2 | 0.6 | 4.0 | 0.0 | 8.0
COc1ccc(/C=C2\SC(=S)N(CCC(=O)Nc3cccc(O)c3)C2=O)cc1 | 0.1 | -14.5 | 35.0* | 25.9
O=C(c1cc(COc2cccc(C(F)(F)F)c2)on1)N1CCC(c2ccccc2)CC1 | -0.2 | -1.3 | -7.0 | 4.3
COc1ccc(C(=O)N(C)Cc2ccc(C)o2)cc1OC1CCN(C(C)C)CC1 | 0.5 | -2.9 | 6.7 | -2.3
CCc1c(C)sc(NC(=O)c2ccco2)c1C#N | -0.5 | 0.7 | 0.2 | 0.2
COc1ccc(CCNC(=O)CN2C(=O)NC3(CCCCC3C)C2=O)cc1 (stereo unspecified) | -2.1 | 3.1 | -1.0 | -0.7
